From article PMC6034508 (Inorganic chemistry, 2018)
Values belong to the molecule of their own block, whether it stands above or below them.

Legend:
[1] = target: T1, CTSL (Homo sapiens, UniProt P07711); assay: Cathepsin L inhibition, progress curve assay with Z-Phe-Arg-AMC; type: biochemical
[2] = target: CTSB (Homo sapiens, UniProt P07858); assay: Cathepsin B inhibition, progress curve assay with Z-Arg-Arg-AMC; type: biochemical
Procedure, shortened: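 Buffer is 0.4 M acetate, pH 5.5, with 5 mM EDTA, 0.01% Triton X-100, DTT 10 mM and <1% DMSO, at 25 °C. Test compound is run at 1 nM to 100 μM. Enzyme is added last, and free AMC release is followed at once over 15 min. Progress curves are fitted to obtain kinact and Ki. CA-074 is the positive control. Values are means of three independent experiments ± SD.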

[3] = target: CTSS (Homo sapiens, UniProt P25774); assay: Cathepsin S inhibition, progress curve assay with Z-Val-Val-Arg-AMC; type: biochemical
Chain of CTSS (P25774 115-331): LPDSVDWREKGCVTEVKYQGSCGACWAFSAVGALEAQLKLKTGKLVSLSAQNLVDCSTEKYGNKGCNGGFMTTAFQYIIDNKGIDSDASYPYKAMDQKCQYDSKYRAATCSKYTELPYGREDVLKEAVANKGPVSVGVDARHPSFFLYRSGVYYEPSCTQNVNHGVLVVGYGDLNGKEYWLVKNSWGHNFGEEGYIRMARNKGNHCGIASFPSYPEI
Procedure, shortened: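 Buffer is 50 mM phosphate, pH 6.5, with 2.5 mM EDTA, DTT 8 mM and <1% DMSO, at 25 °C. Test compound is run at 1–20 μM. […] Results are averages of three independent experiments, errors as standard deviations.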

[4] = target: T1, CTSL; conditions: literature value; ref [47]; cited from earlier work
[5] = tested on: DU-145 cells; assay: Confocal imaging of intracellular fluorescence; type: cell-based; conditions: DU-145, CLIK-148 50 μM for 24 h before 7 (30 μM)
Procedure, shortened: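 Live DU-145 cells are grown 48 h in 35 mm dishes (DMEM, 10% FBS, 37 °C, 5% CO2), then given 30 μM test compound or DMSO vehicle for 2 h, washed thrice and imaged in PBS. In the inhibition arm, cells receive 50 μM CLIK-148 for 24 h first. Confocal imaging uses 405 nm excitation, 501–740 nm emission and 1.5 μm z-stacks, with four biological replicates at 20×. Thresholded fluorescence per image is divided by manual cell count.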

T1 sequence (P07711 114-333): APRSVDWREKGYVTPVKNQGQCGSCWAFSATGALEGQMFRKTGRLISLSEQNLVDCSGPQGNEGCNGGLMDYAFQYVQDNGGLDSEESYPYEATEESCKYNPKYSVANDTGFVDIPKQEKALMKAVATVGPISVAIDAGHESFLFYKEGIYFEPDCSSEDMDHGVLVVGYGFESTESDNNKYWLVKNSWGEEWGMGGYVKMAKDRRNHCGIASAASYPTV

Ki [1]: 0.74 ± 0.05 µM
kinact/Ki ratio CTSL/CTSS (selectivity) ([1]; CTSL over CTSS): 8
kinact/KI ([1]; pH 5.5, read-out: CTSL kinact/Ki): 42300 ± 4100 M⁻¹ s⁻¹
kinact ([1]; read-out: CTSL kinact (rate of irreversible inactivation)): 0.031 ± 0.002 s⁻¹
Fold enhancement of CTSL kinact/Ki relative to free inhibitor 1 ([1]; relative to 1): roughly 3 fold
Ki [2]: 296 ± 8 µM
kinact/KI ([2]; pH 5.5, read-out: CTSB kinact/Ki): 9 M⁻¹ s⁻¹
Ki [3]: 3 ± 0.8 µM
kinact/KI ([3]; pH 6.5, read-out: CTSS kinact/Ki): 5300 ± 200 M⁻¹ s⁻¹
Compound: CN(C)C(=O)C(Cc1ccccc1)NC(=O)[C@H]1O[C@@H]1C(=O)NCCCNC(=O)c1ccc(-c2ccccn2)nc1 (stereo partly drawn) [Compound 2, (2S,3S)-N^2-(3-([2,2′-Bipyridine]-5-carboxamido)-propyl)-N^3-(1-(dimethylamino)-1-oxo-3-phenylpropan-2-yl)-oxirane-2,3-dicarboxamide]

Compound: CN(C)C(=O)[C@H](Cc1ccccc1)NC(=O)[C@H]1O[C@@H]1C(=O)NCCc1ccccn1 [CLIK-148, reference compound]
CTSL kinact/Ki [4]: 11000 ± 3000 M⁻¹ s⁻¹
Decrease of intracellular fluorescence intensity of 7 [5]: over 50%

Compound: O=S(=O)([O-])C(F)(F)F.[C-]#[O+].[C-]#[O+].[C-]#[O+].[Re+].c1ccncc1.c1cnc2c(c1)ccc1cccnc12 [[Re(phen)(CO)3(pyridine)](OTf), reference compound]
CTSL inhibition, in words ([1]; at concentrations up to 100 μM): no inhibition
